Laboratory results reported in PMC11350598 (JACS Au, 2024).
Read-outs that look alike come from different tables or passages of the source. Marks after values point to notes of the source that are not given here.

How the values were obtained:
[1] = tested on: wild-type (AF) A. ferrooxidans cells; assay: Metal recovery from porphyry molybdenite processing concentrate; type: cell-based; details: for binding during reactions with process concentrate: data not shown; for efficiency of recovery: diluted acidic wastewater from molybdenite processing, pH 1.6
Outline: (§1)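 Wild-type *A. ferrooxidans* and strains engineered to (over)express wild-type (AFWP) or mutant (AFMP) ModA/WtpA oxyanion-binding protein (AFE_1498) were each reacted with diluted acidic wastewater from the washing and extraction steps of porphyry molybdenite processing. The wastewater held molybdenum and rhenium as major components, at pH 1.6. Mo and Re recovery efficiency after binding was compared with wild-type cells.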

AFMP cells = assay: as above; type: cell-based, A. ferrooxidans; details: for binding during reactions with process concentrate: data not shown; for efficiency of recovery: diluted acidic wastewater from molybdenite processing
Outline: as §1

[2] = tested on: wild-type (AF) A. ferrooxidans cells; type: cell-based; details: for binding capacity: 1 mM mixed metal solution, pH 1.8
[3] = tested on: AFWP (engineered A. ferrooxidans overexpressing wild-type ModA/WtpA); assay: Metal binding by cells in synthetic metal solutions; type: cell-based; details: for binding capacity to other oxyanion metals: Figure S6; for binding capacity / fold higher binding capacity compared to wild-type cells: pH 1.8
[4] = tested on: AFMP (engineered A. ferrooxidans expressing mutant ModA/WtpA); assay: as above; type: cell-based; details: for binding capacity to other oxyanion metals: Figure S6
[5] = tested on: wild-type ModA/WtpA protein (AFE_1498); assay: Metal binding in vitro by purified protein; design: species or system A. ferrooxidans; details: pH 1.8, 1:1 molar ratio
Outline: (§2)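 Purified polyHis-tagged protein (Ni-NTA resin, then size exclusion chromatography; about 35 kDa on SDS-PAGE). It was incubated 1 h at pH 1.8 with a solution of one oxyanion: molybdate, tungstate, chromate or perrhenate. Binding efficiency was taken after the incubation. Error bars are one standard deviation, and p < 0.05 versus wild-type protein for the same metal.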

[6] = tested on: mutant (G9C/A166C) ModA/WtpA protein; assay: Metal binding in vitro by purified protein; design: species or system A. ferrooxidans; details: pH 1.8, 1:1 molar ratio
Outline: as §2

[7] = biological target: wild-type ModA/WtpA protein; assay: Quenching of intrinsic tryptophan fluorescence, Langmuir isotherm fit; type: binding, A. ferrooxidans; details: read-out: dissociation constant, pH 1.8
Outline: (§3)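 Purified polyHis-tagged protein (Ni-NTA resin, then size exclusion chromatography) at a fixed amount, titrated at pH 1.8 with varying initial concentrations of molybdate, tungstate, chromate or perrhenate. Significance was p < 0.05 versus wild-type protein for the same metal.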

mutant ModA/WtpA protein = assay: as above; type: binding, A. ferrooxidans; details: pH 1.8; for Kd: read-out: dissociation constant, mutant protein
Outline: as §3

[8] = cited from earlier work
AFWP cells = assay: Metal recovery from porphyry molybdenite processing concentrate; type: cell-based, A. ferrooxidans; details: pH 1.6; for efficiency of recovery: diluted acidic wastewater from molybdenite processing
Outline: as §1

[9] = 1 mM mixed metal solution, pH 1.8
[10] = 1 mM pure metal solution, pH 1.8
[11] = diluted process concentrate, pH 1.6

In the case of [As] [arsenic], the “binding during reactions with process concentrate” value (“binding during reactions” below) [1] is reported as “nonspecific binding” and the “binding during reactions” value (AFMP cells) is reported as “nonspecific binding”.
In the case of O=[As][O-].[Na+] [arsenite], the “binding capacity to other oxyanion metals” value [2] is reported as “did not show significant binding capacity”, the “binding capacity to other oxyanion metals” value [3] is reported as “did not show significant binding capacity” and the “binding capacity to other oxyanion metals” value [4] is reported as “did not show significant binding capacity”.
For [O]=[Cr](=[O])([O-])[O-] [chromate], the “binding efficiency (bound)” value [5] was “nearly all”, the “binding efficiency (bound)” value [6] was “nearly all” and the Kd [7] was 0.5 ± 0.11 µM. The Kd (mutant ModA/WtpA protein) was 0.48 ± 0.07 µM, the binding capacity ([2]; wild-type AF) was 0.03 fg/cell and the binding capacity ([3]; 1 mM mixed metal solution) was 0.06 fg/cell. The binding capacity ([3]; 1 mM pure metal solution) was 0.6 fg/cell, the “fold higher binding capacity compared to wild-type cells” value ([3]; 1 mM pure metal solution) was 1.3 fold and the binding capacity [4, 9] was 0.07 fg/cell. The binding capacity [4, 10] was 0.6 fg/cell, the “fold higher binding capacity compared to wild-type cells” value [4, 10] was 1.3 fold and the pKa ([8]; ref [4],[47]) was 6.5.
With [Fe+2] [iron] the “binding efficiency (bound)” value [5] was 1.7 ± 0.3%, the “binding efficiency (bound)” value [6] was 1.3 ± 0.5% and the binding capacity ([2]; wild-type AF) was 0.04 fg/cell. The binding capacity ([3]; 1 mM mixed metal solution) was 0.04 fg/cell and the binding capacity [4, 9] was 0.04 fg/cell.
For [O]=[Mo](=[O])([O-])[O-] [molybdate], the “binding efficiency (bound)” value [5] was “nearly all”, the “binding efficiency (bound)” value [6] was “nearly all” and the Kd [7] was 0.32 ± 0.03 µM. For the same compound, the “fold lower Kd (higher affinity) of mutant protein than wild-type protein” value (mutant ModA/WtpA protein) was 2 fold, the Kd (mutant ModA/WtpA protein) was 0.15 ± 0.01 µM and the binding capacity ([2]; wild-type AF) was 3.6 fg/cell. For the same compound, the binding capacity ([3]; 1 mM mixed metal solution) was 5.9 fg/cell, the binding capacity ([3]; 1 mM pure metal solution) was 18 fg/cell and the “fold higher binding capacity compared to wild-type cells” value ([3]; 1 mM pure metal solution) was 1.4 fold. The binding capacity [4, 9] was 8.4 fg/cell, the binding capacity [4, 10] was 18 fg/cell and the “fold higher binding capacity compared to wild-type cells” value [4, 10] was 1.4 fold. The efficiency of recovery [1] was 6.0 ± 0.1%, the efficiency of recovery (AFWP cells) was 12 ± 1% and the “fold more recovered compared to wild-type AF cells” value (AFWP cells; diluted process concentrate) was 2 fold. The efficiency of recovery (AFMP cells; pH 1.6) was 12 ± 1%, the “fold more recovered compared to wild-type AF cells” value (AFMP cells; [11]) was 2 fold and the pKa ([8]; ref [4],[47]) was 3.8.
With [O]=[Re](=[O])(=[O])[O-] [perrhenate] the “binding efficiency (bound)” value [5] was 1.4%, the “binding efficiency (bound)” value [6] was 93% and the Kd [7] was 1 ± 0.1 µM. The “fold lower Kd (higher affinity) of mutant protein than wild-type protein” value (mutant ModA/WtpA protein) was 6 fold, the Kd (mutant ModA/WtpA protein) was 0.16 ± 0.03 µM and the “fold higher binding capacity than wild-type AF and AFWP cells” value [4, 9] was 2.7 fold. For the same compound, the binding capacity [4, 10] was 1.3 fg/cell, the “fold higher binding capacity compared to AFWP cells” value [4, 10] was 2 fold and the “fold higher binding capacity compared to wild-type cells” value [4, 10] was 5 fold. The efficiency of recovery [1] was 1.7 ± 0.1%, the efficiency of recovery (AFWP cells) was 1.9 ± 0.2%*^,** and the efficiency of recovery (AFMP cells; pH 1.6) was 5.7 ± 0.1%*^,**. The “fold more recovered than wild-type and AFWP cells” value (AFMP cells; [11]) was 3 fold and the pKa ([8]; ref [47]) was −1.25.
For [Se] [selenium], the “binding during reactions” value [1] was “nonspecific binding” and the “binding during reactions” value (AFMP cells) was “nonspecific binding”.
For [O]=[W](=[O])([O-])[O-] [tungstate], the “binding efficiency (bound)” value [5] was “nearly all”, the “binding efficiency (bound)” value [6] was “nearly all” and the Kd [7] was 0.49 ± 0.11 µM. The Kd (mutant ModA/WtpA protein) was 0.36 ± 0.06 µM, the binding capacity ([3]; 1 mM mixed metal solution) was 0.02 fg/cell and the binding capacity ([3]; 1 mM pure metal solution) was 0.23 fg/cell. The “fold higher binding capacity compared to wild-type cells” value ([3]; 1 mM pure metal solution) was 2 fold, the binding capacity [4, 9] was 0.04 fg/cell and the binding capacity [4, 10] was 0.24 fg/cell. The “fold higher binding capacity compared to wild-type cells” value [4, 10] was 2 fold and the pKa ([8]; ref [4],[47]) was 6.7.
With phosphate the “binding capacity to other oxyanion metals” value ([2]; wild-type AF, Figure S6) was “did not show significant binding capacity”, the “binding capacity to other oxyanion metals” value [3] was “did not show significant binding capacity” and the “binding capacity to other oxyanion metals” value [4] was “did not show significant binding capacity”.
